Experimental data reported in ChEMBL document CHEMBL1121364, “Nucleoside conjugates as potential antitumor agents. 3. Synthesis and antitumor activity of 1-(beta-D-arabinofuranosyl)cytosine conjugates of corticosteroids” (1980).

Columns and labels:
L1210 [1] = assay: Antitumor activity in the mice with intraperitoneal implanted L1210 lymphoid leukemia at the dose of 17.7 and 27.7 mg/kg/day x 5 was determined as mean survival of treated group compared to untreated; 10.5/9.5; format: functional, Mus musculus
In short: (§1)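 C3D2F1/J female mice (C3H/HeJ female × DBA/2J male), groups of six to eight, average weight 25 g. Inoculated ip with 1 × 10^6 L1210 ascites cells taken from DBA/2Ha donor mice bearing 3-5 day old tumors. Compounds were dissolved in 0.154 N NaOH, neutralized with 0.154 N HCl (final 0.9% NaCl), and given ip daily for 5 days from 24 h post-implant. Median survival T/C; ILS = (T/C − 1) × 100; 30-day survivors counted.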

L1210 [2] = assay: Antitumor activity in mice with intraperitoneal implanted L1210 lymphoid leukemia at the dose 9.2 and 14.5 mg/kg/day x 5 was determined as weight change (g/mouse) on 8th day; format: functional
In short: (§2)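 Female C3D2F1/J mice (C3H/HeJ × DBA/2J), groups of six to eight, average weight 25 g. Each mouse got 1 × 10^6 L1210 ascites cells ip, taken from DBA/2Ha donor mice bearing 3-5 day tumors. Compound was dissolved in 0.154 N NaOH and neutralized with 0.154 N HCl (final 0.9% NaCl). Dosed ip daily ×5, starting 24 h after implant. Recorded body weight change on day 8, survival range, median survival and 30-day survivors. ILS = (T/C − 1) × 100.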

L1210 [3] = assay: Antitumor activity in mice with intraperitoneal implanted L1210 lymphoid leukemia at the dose 17.7 and 27.7 mg/kg/day x 5 was determined as weight change (g/mouse) on 8th day; format: functional; in short: as §2
L1210 [4] = assay: Antitumor activity in the mice with intraperitoneal implanted L1210 lymphoid leukemia at the dose of 9.2 and 14.5 mg/kg/day x 5 was determined as mean survival of treated group compared to untreated; 12/11; format: functional, Mus musculus
L1210 [5] = assay: Antitumor activity in the mice with intraperitoneal implanted L1210 lymphoid leukemia at the dose 17.7 and 27.7 mg/kg/day x 5 was determined and number of animals survived on 30 th day were reported; 0/8; format: functional, Mus musculus; in short: as §2
L1210 [6] = assay: Antitumor activity in the mice with intraperitoneal implanted L1210 lymphoid leukemia at the dose 9.2 and 14.5 mg/kg/day x 5 was determined as percentage increase in the life span as compared with control tumor bearers; format: functional, Mus musculus; in short: as §1
L1210 [7] = assay: Antitumor activity in the mice with intraperitoneal implanted L1210 lymphoid leukemia at the dose 17.7 and 27.7 mg/kg/day x 5 was determined as Survival time in days; Range is 7-17 days; format: functional, Mus musculus; in short: as §2
L1210 [8] = assay: Antitumor activity in the mice with intraperitoneal implanted L1210 lymphoid leukemia at the dose 9.2 and 14.5 mg/kg/day x 5 was determined as Survival time in days; Range is 12-16 days; format: functional, Mus musculus; in short: as §1
L1210 [9] = assay: Antitumor activity in the mice with intraperitoneal implanted L1210 lymphoid leukemia at the dose 17.7 and 27.7 mg/kg/day x 5 was determined as percentage increase in the life span as compared with control tumor bearers; format: functional, Mus musculus; in short: as §2
L1210 [10] = assay: Antitumor activity in the mice with intraperitoneal implanted L1210 lymphoid leukemia at the dose 9.2 and 14.5 mg/kg/day x 5 was determined and number of animals survived on 30 th day were reported; 0/6; format: functional, Mus musculus; in short: as §1
L1210 [11] = assay: Antitumor activity in the mice with intraperitoneal implanted L1210 lymphoid leukemia at the dose of 75 mg/kg/day x 5 was determined as mean survival of treated group compared to untreated; 18/9.5; format: functional, Mus musculus
L1210 [12] = assay: Antitumor activity in the mice with intraperitoneal implanted L1210 lymphoid leukemia at the dose of 50 mg/kg/day x 5 was determined as mean survival of treated group compared to untreated; 20.5/8; format: functional, Mus musculus
L1210 [13] = assay: Antitumor activity in mice with intraperitoneal implanted L1210 lymphoid leukemia at the dose 75 mg/kg/day x 5 was determined as weight change (g/mouse) on 8th day; format: functional
In short: (§3)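 C3D2F1/J female mice (C3H/HeJ × DBA/2J), groups of six to eight, average 25 g, inoculated ip with 1 × 10^6 L1210 ascites cells taken from DBA/2Ha donor mice carrying 3-5 day tumors. Compound dissolved in 0.154 N NaOH, then neutralized with 0.154 N HCl to give 0.9% NaCl. Given ip daily for 5 consecutive days starting 24 h after implantation. Body weight change per mouse recorded on day 8.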

L1210 [14] = assay: In Vitro evaluation for the antiproliferative activity by observing the growth inhibition of L1210 lymphoid leukemia cells in culture at 72 hour; format: functional, Mus musculus
In short: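 Growth of L1210 lymphoid leukemia cells in culture measured by Trypan blue exclusion of viable cells after 72 h of drug exposure. ED50 is the concentration giving 50% growth inhibition. In some runs the compound was first preincubated in medium at 37 °C for 24 or 48 h before the assay.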

L1210 [15] = assay: Antitumor activity in mice with intraperitoneal implanted L1210 lymphoid leukemia at the dose 25 mg/kg/day x 5 was determined as weight change (g/mouse) on 8th day; format: functional; in short: as §3
L1210 [16] = assay: Antitumor activity in mice with intraperitoneal implanted L1210 lymphoid leukemia at the dose 50 mg/kg/day x 5 was determined as weight change (g/mouse) on 8th day; format: functional; in short: as §3
L1210 [17] = assay: Antitumor activity in the mice with intraperitoneal implanted L1210 lymphoid leukemia at the dose 25 mg/kg/day x 5 was determined and number of animals survived on 30 th day were reported; 1/8; format: functional, Mus musculus; in short: as §2
L1210 [18] = assay: Antitumor activity in the mice with intraperitoneal implanted L1210 lymphoid leukemia at the dose 50 mg/kg/day x 5 was determined as Survival time in days; Range is 14-24 days; format: functional, Mus musculus; in short: as §2
L1210 [19] = assay: Antitumor activity in the mice with intraperitoneal implanted L1210 lymphoid leukemia at the dose 50 mg/kg/day x 5 was determined and number of animals survived on 30 th day were reported; 0/8; format: functional, Mus musculus; in short: as §2
L1210 [20] = assay: Antitumor activity in the mice with intraperitoneal implanted L1210 lymphoid leukemia at the dose 75 mg/kg/day x 5 was determined and number of animals survived on 30 th day were reported; 1/8; format: functional, Mus musculus; in short: as §1
L1210 [21] = assay: Antitumor activity in the mice with intraperitoneal implanted L1210 lymphoid leukemia at the dose 50 mg/kg/day x 5 was determined as percentage increase in the life span as compared with control tumor bearers; format: functional; details: Mus musculus, L1210, ip; in short: as §1
L1210 [22] = assay: Antitumor activity in the mice with intraperitoneal implanted L1210 lymphoid leukemia at the dose 75 mg/kg/day x 5 was determined as percentage increase in the life span as compared with control tumor bearers; format: functional; details: Mus musculus, L1210, ip; in short: as §1
L1210 [23] = assay: Antitumor activity in the mice with intraperitoneal implanted L1210 lymphoid leukemia at the dose 75 mg/kg/day x 5 was determined as Survival time in days; Range is 15-37 days; format: functional, Mus musculus; in short: as §1
L1210 [24] = assay: Antitumor activity in the mice with intraperitoneal implanted L1210 lymphoid leukemia at the dose 25 mg/kg/day x 5 was determined as Survival time in days; Range is 13- >45 days; format: functional, Mus musculus; in short: as §2
L1210 [25] = assay: Antitumor activity in the mice with intraperitoneal implanted L1210 lymphoid leukemia at the dose 25 mg/kg/day x 5 was determined as percentage increase in the life span as compared with control tumor bearers; format: functional; details: Mus musculus, L1210, ip; in short: as §2
L1210 [26] = assay: Antitumor activity in the mice with intraperitoneal implanted L1210 lymphoid leukemia at the dose of 25 mg/kg/day x 5 was determined as mean survival of treated group compared to untreated; 17.5/9.5; format: functional, Mus musculus; in short: as §1

In the case of `C[C@]12CCC(=O)C=C1CC[C@H]1[C@@H]3CC[C@](O)(C(=O)CO)[C@@]3(C)C[C@H](O)[C@@]12F.Nc1ccn([C@@H]2O[C@H](CO)[C@@H](O)[C@@H]2O)c(=O)n1`, the T/C (L1210 [1]) is reported as 10.5, the Weight change (L1210 [2]) is reported as -4.47 g mouse-1 and the Weight change (L1210 [3]) is reported as -3.48 g mouse-1. For the same compound, the T/C (L1210 [4]) was 12, the Survivors (L1210 [5]) was 0 and the ILS (L1210 [6]) was 9%. It also gave a Survival time (L1210 [7]) of 7 days, a Survival time (L1210 [8]) of 12 days and an ILS (L1210 [9]) of 11%. For the same compound, the Survivors (L1210 [10]) was 0.

Work on `C[C@H]1C[C@@H]2[C@H]([C@@H](O)C[C@@]3(C)[C@H]2CC[C@]3(O)C(=O)COP(=O)(O)OC[C@H]2O[C@@H](n3ccc(N)nc3=O)[C@@H](O)[C@@H]2O)[C@@]2(C)C=CC(=O)C=C12` yielded a T/C (L1210 [11]) of 18, a T/C (L1210 [12]) of 20.5 and a Weight change (L1210 [13]) of -1.07 g mouse-1. For the same compound, the “ED 50” value (L1210 [14]) was 450 nM, the Weight change (L1210 [15]) was 2 g mouse-1 and the Weight change (L1210 [16]) was -1.08 g mouse-1. It also gave a Survivors (L1210 [17]) of 1, a Survival time (L1210 [18]) of 14 days and a Survivors (L1210 [19]) of 0. For the same compound, the Survivors (L1210 [20]) was 1, the ILS at 50 mg/kg/day (L1210 [21]) was 156% and the ILS at 75 mg/kg/day (L1210 [22]) was 90%. The Survival time (L1210 [23]) was 15 days, the Survival time (L1210 [24]) was 13 days and the ILS at 25 mg/kg/day (L1210 [25]) was 84%. It also gave a T/C (L1210 [26]) of 17.5.
